Bioassay records as filed in PubChem BioAssay.
PfG6PD inh – PfG6PD (Plasmodium falciparum) enzyme inhibition | inhibition, % at 20 µM | AID 504690 | PfGluPho enzyme, NADPH resazurin-diaphorase fluorescence | 350,000 compounds, 0.78% hits;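 active = inhibition reaching at least a set limit at 20 µM in the primary screen, cut at about 59% in these data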
HKDC1 inh – blocks human hexokinase HKDC1 activity. 340,000 compounds, 0.16% hits. AID 493160. inhibition, % at 20 µM. recombinant HKDC1, G6PDH/diaphorase resazurin coupled fluorescence;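 active = inhibition above about 35% when tested at 20 µM, limit read from the data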
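test system = in-house recombinant HK5 (HKDC1) enzyme | amount = HKDC1 at 5 µg/mL | control set = DMSO-enzyme wells negative, buffer-substituted wells positive | compound = one dose of 20 µM, 1% DMSO | schedule = reaction time 90 min, room temperature, protected from light | technique = resorufin fluorescence at 613 nm | reagent = glucose with 1 mM ATP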
PKA-R2B activ – activates the human PKA-R2B holoenzyme complex; P22694+P31323; PKA-R2B holoenzyme dissociation, Cy5-IP20 fluorescence polarization; R2B truncated from residue 108, S112A mutant; 0% DMSO only, 100% 113 µM cGMP; activation, % at 11.4 µM; 340,000 compounds, 0.079% hits;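 active = activation above a cutoff set at the mean over all compounds plus 3 SD, cut at about 18% in these data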;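 note: higher means more holoenzyme dissociation and a rise in polarization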
T cell modulator – T cell immune modulation candidate. response (vesicle binding), % at 7 µM. 330,000 compounds, 0.068% hits. AID 2052. 2C CD8+ T cell-vesicle binding, flow cytometry; active compounds read low;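 active = response, share of CD8 T cells binding vesicles, and their 90th percentile fluorescence all below set limits, cut at about 80% in these data, passing the limit was not always enough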;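 note: values below 100% mean blocked vesicle binding to the CD8+ T cells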
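Benchmarks: naked versus QL9-loaded vesicles / Assay system: purified 2C TCR transgenic mouse naive CD8+ T cells / Technique: high-throughput flow cytometry with anti-B7-1 and anti-CD8 staining / Timing: Cell–vesicle co-incubation 1.5 h at 37 °C, staining 20 min on ice / Read-out: percent CD8+ FL2 mean versus row control / Probe or stimulus: QL9-loaded Drosophila micro-vesicles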
ATG4B inh – blocks human ATG4B protease cleavage of LC3 substrate. Q9Y4P1. ATG4B cleavage of LC3-PLA2, NBD-HPC fluorescence, 1 h. inhibition, % at 8.33 µM. 340,000 compounds, 0.51% hits; in the data active = inhibition above about 40%
Target sequence (Q9Y4P1 whole entry, looked up): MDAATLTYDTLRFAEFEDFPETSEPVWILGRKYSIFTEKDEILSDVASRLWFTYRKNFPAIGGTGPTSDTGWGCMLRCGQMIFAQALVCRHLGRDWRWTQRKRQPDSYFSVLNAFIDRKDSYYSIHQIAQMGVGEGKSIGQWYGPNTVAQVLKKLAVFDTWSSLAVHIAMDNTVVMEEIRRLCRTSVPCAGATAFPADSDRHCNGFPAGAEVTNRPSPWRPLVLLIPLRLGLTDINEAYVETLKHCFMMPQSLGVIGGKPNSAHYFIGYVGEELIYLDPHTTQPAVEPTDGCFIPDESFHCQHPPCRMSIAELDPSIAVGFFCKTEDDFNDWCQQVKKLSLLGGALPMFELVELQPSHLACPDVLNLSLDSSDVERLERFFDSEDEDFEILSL
PKA-R1A act – activates the PKA-R1A holoenzyme complex. 340,000 compounds, 0.083% hits. activation, % at 11.4 µM. PKA-R1A dissociation, Cy5-IP20 fluorescence polarization; scaled: DMSO 0%, 113 µM cGMP 100%. P00514+P68181;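 active = percent activation above the mean of all tested compounds plus 3 SD, cut at about 19% in these data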;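 note: higher means more PKAc released from R1A so a rise in polarization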
PfG6PD confirm – PfG6PD inhibition, single-dose confirmed | shares compounds with PfG6PD inh | recombinant PfGluPho, NADPH-diaphorase-resazurin fluorescence | inhibition, % at 20 µM | 2,400 compounds, 34% hits | AID 504753;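 active = inhibition of at least 50% at 20 µM in any single replicate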
Diaphorase 10uM – diaphorase inhibition or oxidation at 10 uM NADPH | shares compounds with PfG6PD inh | diaphorase-coupled resazurin reduction, fluorescence, NADPH 10 uM | inhibition, % at 20 µM | 820 compounds, 39% hits | AID 504862;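 active = average inhibition reaching 50% or more with the compound at 20 µM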;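 note: resorufin red fluorescence formed as diaphorase reduces resazurin using NADPH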
Diaphorase 30uM – diaphorase inhibition or oxidation at 30 uM NADPH; shares compounds with PfG6PD inh; Diaphorase/resazurin coupled assay, resorufin fluorescence; inhibition, % at 20 µM; 820 compounds, 29% hits; AID 504863;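 active = inhibition averaging 50% or more, tested at 20 µM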
A number is an active result; – = inactive; · = not tested or not shown. A selection: hits, their analogues and other compounds. The true share with any hit is near 1.6%.

SMILES	PfG6PD inh	HKDC1 inh	PKA-R2B activ	T cell modulator	ATG4B inh	PKA-R1A act	PfG6PD confirm	others
O=C(NCCn1cc(SCc2ccc(F)cc2)c2ccccc21)c1ccccc1F	76.5	–	–	–	–	–	–
CCOC(=O)c1sc(N)c(C(=O)Nc2ccccc2)c1C	64	–	–	–	–	–	–
Cc1ccc(NC2=NCCC2)cc1Cl	–	–	–	–	–	–	·
Cc1cccc(C(=O)Nc2ccc(C(=O)c3ccccc3)cc2)c1	63.1	–	·	–	–	·	–
COc1ccc(-c2nc(N)ncc2-c2ccccc2OC)c(O)c1	74	–	–	–	–	–	–
COc1cc2[nH]c(Cl)c([N+](=O)[O-])c2cc1OC	103.5	–	–	–	–	–	–
CN(C(=S)NC(=O)C1CC1)c1ccc(O)cc1	60.5	–	–	–	–	–	–
Cc1ccc(/C=C/C(=O)NCCc2cccc(Cl)c2)o1	63	–	–	–	–	–	49	Diaphorase 10uM=–;Diaphorase 30uM=–
COCCN(C(=O)CSc1nnc(-c2cccc(F)c2)n1N)c1c(N)n(Cc2ccccc2)c(=O)[nH]c1=O	–	–	–	–	–	–	·
COc1ccccc1-n1c(=O)oc2ccc(Cl)cc2c1=O	60.9	–	–	–	–	–	–
COc1ccc(Nc2ccc(Nc3ccc(OC)cc3)nn2)cc1	–	–	–	–	–	–	·
Cc1ccc(C(=O)Nc2sc(C)c(C)c2C(=O)c2ccccc2)cc1	82	–	–	–	–	–	–
Nc1nc2c(nc(N3CCCCC3)n2[C@@H]2O[C@H](CO)[C@@H](O)[C@H]2O)c(=O)[nH]1	–	–	–	–	–	–	·
O=C(N/N=C/c1cccc(Br)c1)C1CC(=O)N(c2ccccc2)C1 (stereo not drawn)	73	–	–	–	–	–	–
CCC(C)[C@H](NS(=O)(=O)c1ccc(F)cc1Br)C(=O)OC (stereo partly drawn)	–	–	–	·	–	–	·
Cc1ccc(S(=O)(=O)N2CCCCC2)c2nsnc12	–	–	–	–	–	–	·
O=C(c1ccc(Cl)cc1)N1CCN(c2ncccn2)CC1	–	–	–	–	–	–	·
Cc1c(Cl)cccc1Nc1ncccc1C(=O)OCC(O)CO (stereo not drawn)	·	·	·	–	·	·	·
C=CCN1C(=O)NC(c2ccc(OC)cc2)(C(F)(F)F)S/C1=C(\C#N)c1nnc(N2CCOCC2)n1-c1ccccc1 (stereo not drawn)	–	–	–	–	–	–	·
COC(=O)c1[nH]c2ccc(F)cc2c1NS(=O)(=O)c1ccc(OC)cc1OC	–	–	–	–	–	–	·
Cc1ccc(NS(=O)(=O)c2ccccc2Cl)c2c1CC(C)(C)O2	109	–	–	–	–	–	59	Diaphorase 10uM=–;Diaphorase 30uM=–
CCCCOc1ccc(/C=N/NC(=O)c2nnn(-c3nonc3N)c2C)cc1	–	–	–	–	–	–	·
Cc1[nH]c2ccccc2c1/C=N/NC(=O)c1cccc(S(=O)(=O)Nc2cccc(C(F)(F)F)c2)c1	65.6	–	–	–	–	–	–
Oc1ccc(Nc2ccc3ccccc3c2)cc1	63.1	–	·	·	–	·	–
Cc1cccc(S(=O)(=O)Nc2ccc(C)c3c2OC(C)(C)C3)c1	107	–	–	–	–	–	–
SMILES	PfG6PD inh	HKDC1 inh	PKA-R2B activ	T cell modulator	ATG4B inh	PKA-R1A act	PfG6PD confirm	others
CCc1ccccc1N1CSC2=C(C#N)C(c3ccccc3F)CC(=O)N2C1 (stereo not drawn)	74.1	–	–	–	–	–	51.0	Diaphorase 10uM=–;Diaphorase 30uM=–
CCCc1c(C(=O)N/N=C(\CC)c2ccccc2)nnn1-c1nonc1N	–	·	–	·	·	–	·
O=C(NCCn1cc(SCc2ccccc2)c2ccccc21)c1c(F)cccc1F	64.4	–	–	–	–	–	–
COc1cccc(C2=Nc3cccc4cccc(c34)N2)c1	73.1	–	–	–	–	–	–
O=C(Nc1cccc(Br)c1)c1cc2ccccc2o1	97.2	–	–	–	–	–	–
COc1cc(C(=O)O/N=C2\C=CC(=O)C=C2C)cc(OC)c1OC	67.5	–	–	–	–	–	62.5	Diaphorase 10uM=–;Diaphorase 30uM=–
CCCCC(CC)CO (stereo not drawn)	–	–	–	–	–	–	·
Nc1nc(-c2ccc3c(c2)NC(=O)CO3)cs1	–	–	–	–	–	–	·
O=C(CCl)NCCN1C(=O)S/C(=C\c2cccnc2)C1=O	72	–	–	–	–	–	66	Diaphorase 10uM=–;Diaphorase 30uM=–
Cc1cccc(C(=O)NC2CCN(CC(=O)NCc3ccccc3F)CC2)c1	–	–	–	–	–	–	·
O=C(COC(=O)c1ccc2c(c1[N+](=O)[O-])C(=O)c1ccccc1C2=O)NC1CC1	60.1	–	–	–	–	–	54.1	Diaphorase 10uM=–;Diaphorase 30uM=–
O=C(Cc1csc(N2CCOCC2)n1)N/N=C/c1ccc(O)c(O)c1O	72.4	–	–	·	–	–	61.9	Diaphorase 10uM=57.0;Diaphorase 30uM=64.4
COC(=O)CCCC1=CC2=CC(=O)C(C)(OC(=O)c3cccs3)C(=O)C2=CN1Cc1ccco1 (stereo not drawn)	73.1	–	–	–	–	–	–
Cn1c(=N)n(CC(=O)c2ccc(Cl)c(Cl)c2)c2ccccc21	–	–	–	–	–	–	·
CCCCCCC(=O)Oc1cccc(C2=CC(=O)CC(C)(C)C2=O)c1	–	·	–	·	·	–	·
CC1Sc2ccc(C(=O)OCc3ccccc3Cl)cc2NC1=O (stereo not drawn)	–	–	–	–	–	–	·
O=C(Nc1n[nH]c(=S)s1)c1ccco1	60	–	–	–	–	–	–
CCN1CCc2nc3sc(C(=O)N4CCc5ccccc5C4)c(N)c3cc2C1	–	–	–	–	–	–	·
Cc1nc(COC(=O)c2ccc(CO)cc2)cs1	–	–	–	–	–	–	·
Cc1cc2nc(-c3ccc(SCc4ccc(C(=O)O)cc4)nc3)[nH]c2cc1C	72.0	–	–	–	–	–	–
CCn1c(SCC(=O)Nc2ccc(F)cc2)nnc1-c1cnccn1	87.5	–	–	–	–	–	–
COc1ccc(Cl)cc1NC(=O)CN(C)C(=O)/C=C/c1ccco1	–	–	–	–	–	–	·
